ChEMBL document CHEMBL1687841, “Molecular analysis of antimicrobial resistance mechanisms in Neisseria gonorrhoeae isolates from Ontario, Canada” (2011)
In brackets after ≈: the same amount, converted by molar mass.

Key:
Neisseria gonorrhoeae [1] = assay: microbe, parasite or virus in culture; settings: 24 h
Neisseria gonorrhoeae [2] = assay: Antimicrobial activity against Neisseria gonorrhoeae clinical isolates harboring PBP2 XXXIV pattern, MAST 51 after 24 hrs by agar dilution method; assay type: functional
In short: (§1)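 Ontario clinical isolates grown on GC agar plus 1% defined growth supplement, 37°C, 5% CO2, 20 to 24 h, subcultured twice before testing. MICs by agar dilution per CLSI guidelines. QC strains: ATCC 49226 and 2008 WHO panel strains F, G, K, L, N, O, P. Genotypes deduced by PCR and sequencing of ponA, penA, porB, mtrR and its promoter.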

Neisseria gonorrhoeae [3] = assay: Antimicrobial activity against Neisseria gonorrhoeae clinical isolates harboring porB G120K, A121D mutant gene, PBP1 L421P mutant gene, PBP2 XXXVIII pattern, deletion of nucleotide A from […] promoter, MAST 3563 after 24 hrs by agar dilution method; assay type: functional
In short: as §1

Neisseria gonorrhoeae [4] = assay: Antimicrobial activity against Neisseria gonorrhoeae clinical isolates harboring porB A121S mutant gene, PBP1 L421P mutant gene, PBP2 XXXVIII pattern, deletion of nucleotide A from […] promoter, MAST 3116 after 24 hrs by agar dilution method; assay type: functional
In short: as §1

Neisseria gonorrhoeae [5] = assay: Antimicrobial activity against Neisseria gonorrhoeae clinical isolates harboring porB G120K, A121D mutant gene, PBP1 L421P mutant gene, PBP2 XXXVIII pattern, deletion of nucleotide A from […] promoter, MAST 3158 after 24 hrs by agar dilution method; assay type: functional
In short: as §1

Neisseria gonorrhoeae [6] = assay: Antimicrobial activity against Neisseria gonorrhoeae clinical isolates harboring porB G120K, A121D mutant gene, PBP1 L421P mutant gene, PBP2 XXXVIII pattern, insertion of nucleotide T from […] promoter, MAST 3158 after 24 hrs by agar dilution method; assay type: functional
In short: as §1

Neisseria gonorrhoeae [7] = assay: Antimicrobial activity against Neisseria gonorrhoeae clinical isolates harboring PBP2 XXXV pattern, deletion of nucleotide A from […] promoter, MAST 546 after 24 hrs by agar dilution method; assay type: functional
In short: as §1

Neisseria gonorrhoeae [8] = assay: Antimicrobial activity against Neisseria gonorrhoeae clinical isolates harboring porB G120K, A121D mutant gene, PBP2 XXXVIII pattern, deletion of nucleotide A from […] promoter, MAST 3158 after 24 hrs by agar dilution method; assay type: functional
In short: as §1

Neisseria gonorrhoeae [9] = assay: Antimicrobial activity against Neisseria gonorrhoeae clinical isolates harboring porB G120K, A121D mutant gene, PBP1 L421P mutant gene, PBP2 XXXIV pattern, deletion of nucleotide A from […] promoter, MAST 225 after 24 hrs by agar dilution method; assay type: functional
In short: as §1

Neisseria gonorrhoeae [10] = assay: Antimicrobial activity against Neisseria gonorrhoeae clinical isolates assessed as percent resistant isolates after 24 hrs by agar dilution method; assay type: functional
Neisseria gonorrhoeae [11] = assay: Antimicrobial activity against Neisseria gonorrhoeae clinical isolates assessed as percent susceptible isolates after 24 hrs by agar dilution method; assay type: functional
Neisseria gonorrhoeae [12] = assay: Antimicrobial activity against Neisseria gonorrhoeae clinical isolates harboring PBP2 XXXVIII pattern, deletion of nucleotide A from […] promoter, MAST 3553 after 24 hrs by agar dilution method; assay type: functional
In short: as §1

Neisseria gonorrhoeae [13] = assay: Antimicrobial activity against Neisseria gonorrhoeae clinical isolates harboring PBP1 L421P mutant gene, PBP2 XXXVII pattern, deletion of nucleotide A from […] promoter, MtrR G45D mutant MAST 299 after 24 hrs by agar dilution method; assay type: functional
In short: as §1

Neisseria gonorrhoeae [14] = assay: Antimicrobial activity against Neisseria gonorrhoeae clinical isolates harboring porB G120K, A121D mutant gene, PBP1 L421P mutant gene, PBP2 XXXVIII pattern, deletion of nucleotide A from […] promoter, MAST 3570 after 24 hrs by agar dilution method; assay type: functional
In short: as §1

Neisseria gonorrhoeae [15] = assay: Antimicrobial activity against Neisseria gonorrhoeae clinical isolates harboring porB G120K, A121D mutant gene, PBP2 XXXVI pattern, deletion of nucleotide A from […] promoter, MAST 3596 after 24 hrs by agar dilution method; assay type: functional
In short: as §1

Neisseria gonorrhoeae [16] = assay: Antimicrobial activity against Neisseria gonorrhoeae clinical isolates after 24 hrs by agar dilution method; assay type: functional

Row | Structure (SMILES) | MIC (Neisseria gonorrhoeae [1]) [µg/mL] | MIC (Neisseria gonorrhoeae [2]) [µg/mL] | MIC (Neisseria gonorrhoeae [3]) [µg/mL] | MIC (Neisseria gonorrhoeae [4]) [µg/mL] | MIC (Neisseria gonorrhoeae [5]) [µg/mL] | MIC (Neisseria gonorrhoeae [6]) [µg/mL] | MIC (Neisseria gonorrhoeae [7]) [µg/mL] | MIC (Neisseria gonorrhoeae [8]) [µg/mL] | MIC (Neisseria gonorrhoeae [9]) [µg/mL] | Activity (Neisseria gonorrhoeae [10]) [%] | Activity (Neisseria gonorrhoeae [11]) [%] | MIC (Neisseria gonorrhoeae [12]) [µg/mL] | MIC (Neisseria gonorrhoeae [13]) [µg/mL] | MIC (Neisseria gonorrhoeae [14]) [µg/mL] | MIC (Neisseria gonorrhoeae [15]) [µg/mL] | MIC50 (Neisseria gonorrhoeae [16]) [µg/mL] | MIC90 (Neisseria gonorrhoeae [16]) [µg/mL] | MIC (Neisseria gonorrhoeae [16]) [µg/mL]
1 | CC[C@H]1OC(=O)[C@H](C)[C@@H](O[C@H]2C[C@@](C)(OC)[C@@H](O)[C@H](C)O2)[C@H](C)[C@@H](O[C@@H]2O[C@H](C)C[C@H](N(C)C)[C@H]2O)[C@](C)(O)C[C@@H](C)CN(C)[C@H](C)[C@@H](O)[C@]1(C)O [AZITHROMYCIN] | 0.25 (≈ 0.334 µM) | – | – | – | – | – | – | – | – | – | – | – | – | – | – | – | – | –
2 | C=CC1=C(C(=O)O)N2C(=O)[C@@H](NC(=O)/C(=N\OCC(=O)O)c3csc(N)n3)[C@H]2SC1 [CEFIXIME] | – | 0.125 (≈ 0.276 µM) | 0.125 (≈ 0.276 µM) | 0.125 (≈ 0.276 µM) | 0.125 (≈ 0.276 µM) | 0.125 (≈ 0.276 µM) | 0.125 (≈ 0.276 µM) | 0.25 (≈ 0.551 µM) | 0.25 (≈ 0.551 µM) | 0 | 100 | 0.125 (≈ 0.276 µM) | 0.25 (≈ 0.551 µM) | 0.125 (≈ 0.276 µM) | 0.125 (≈ 0.276 µM) | ≤ 0.03 | ≤ 0.03 | –
3 | CO/N=C(\C(=O)N[C@@H]1C(=O)N2C(C(=O)O)=C(CSc3nc(=O)c(O)nn3C)CS[C@H]12)c1csc(N)n1 [CEFTRIAXONE] | – | 0.063 (≈ 0.114 µM) | 0.063 (≈ 0.114 µM) | 0.063 (≈ 0.114 µM) | 0.063 (≈ 0.114 µM) | 0.063 (≈ 0.114 µM) | 0.125 (≈ 0.225 µM) | 0.125 (≈ 0.225 µM) | 0.125 (≈ 0.225 µM) | 0 | 100 | 0.032 (≈ 0.0577 µM) | 0.125 (≈ 0.225 µM) | 0.063 (≈ 0.114 µM) | 0.125 (≈ 0.225 µM) | ≤ 0.03 | ≤ 0.06 | –
4 | CC[C@H]1OC(=O)[C@H](C)[C@@H](O[C@H]2C[C@@](C)(OC)[C@@H](O)[C@H](C)O2)[C@H](C)[C@@H](O[C@@H]2O[C@H](C)C[C@H](N(C)C)[C@H]2O)[C@](C)(O)C[C@@H](C)C(=O)[C@H](C)[C@@H](O)[C@]1(C)O [ERYTHROMYCIN] | – | – | – | – | – | – | – | – | – | 22.8 | 77.2 | – | – | – | – | ≤ 1 | 2 (≈ 2.73 µM) | ≤ 1
5 | CC1(C)S[C@@H]2[C@H](NC(=O)Cc3ccccc3)C(=O)N2[C@H]1C(=O)O [PENICILLIN G] | – | 1 (≈ 2.99 µM) | 1 (≈ 2.99 µM) | 2 (≈ 5.98 µM) | 1 (≈ 2.99 µM) | 1 (≈ 2.99 µM) | 1 (≈ 2.99 µM) | 1 (≈ 2.99 µM) | 2 (≈ 5.98 µM) | 12.1 | 10.7 | 0.5 (≈ 1.5 µM) | 2 (≈ 5.98 µM) | 2 (≈ 5.98 µM) | 0.5 (≈ 1.5 µM) | 0.25 (≈ 0.748 µM) | 2 (≈ 5.98 µM) | –
6 | CN[C@@H]1[C@H](O)[C@H](NC)[C@H]2O[C@@]3(O)C(=O)C[C@@H](C)O[C@H]3O[C@@H]2[C@H]1O [SPECTINOMYCIN] | – | – | – | – | – | – | – | – | – | 0 | 100 | – | – | – | – | ≤ 32 | ≤ 32 | –
7 | CN(C)[C@@H]1C(O)=C(C(N)=O)C(=O)[C@@]2(O)C(O)=C3C(=O)c4c(O)cccc4[C@@](C)(O)[C@H]3C[C@@H]12 [TETRACYCLINE] | – | – | – | – | – | – | – | – | – | 25.5 | 27.5 | – | – | – | – | 0.5 (≈ 1.13 µM) | 2 (≈ 4.5 µM) | –
